Data reported in ChEMBL document CHEMBL5131562, “1,3-Dioxane-Linked Novel Bacterial Topoisomerase Inhibitors: Expanding Structural Diversity and the Antibacterial Spectrum” (ACS Med Chem Lett, 2022).
Converted amounts (≈) assume the structure as drawn.

How the values were obtained:
[1] = Cytotoxicity activity against human K562 cells assessed as inhibition of cellular growth; assay type: toxicity, cell-based
In short: (§1)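 Human K562 leukemia cells were tested alongside K/VP.5, an etoposide-resistant clonal subline derived from them that has reduced levels of human topoisomerase IIα. Cell growth inhibition was expressed as an IC50.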

[2] = Metabolic stability in mouse liver microsomes assessed as half life; assay type: ADME, Microsome
DNA gyrase = DNA gyrase (Staphylococcus aureus, UniProt P0A0K8+P20831); test: Inhibition of Staphylococcus aureus DNA gyrase supercoiling activity incubated for 25 min by ethidium bromide/bromophenol blue staining based agarose gel electrophoresis analysis; assay type: protein-complex assay
Staphylococcus aureus [3] = test: Antibacterial activity against methicillin-resistant Staphylococcus aureus USA300 by CLSI method; assay type: functional
Staphylococcus aureus [4] = test: Antibacterial activity against Staphylococcus aureus harbouring GyrA D83N mutant by CLSI method; assay type: functional
Staphylococcus aureus [5] = test: Antibacterial activity against Staphylococcus aureus ATCC 29213 by CLSI method; assay type: functional
Neisseria gonorrhoeae [6] = test: Antimicrobial activity against wild type Neisseria gonorrhoeae O strain incubated for 20 to 24 hrs by CLSI protocol based broth microdilution method; assay type: functional; conditions: time 20-24 hrs
Neisseria gonorrhoeae [7] = test: Antimicrobial activity against wild type Neisseria gonorrhoeae V strain harbouring type 2 topoisomerase GyrA S91F, D95G and ParC S87R mutant incubated for 20 to 24 hrs by CLSI protocol based broth microdilution method; assay type: functional; conditions: time 20-24 hrs
Neisseria gonorrhoeae [8] = test: Antimicrobial activity against Neisseria gonorrhoeae K strain harbouring type 2 topoisomerase GyrA S91F, D95N and ParC S87R, S88P mutant incubated for 20 to 24 hrs by CLSI protocol based broth microdilution method; assay type: functional; conditions: time 20-24 hrs
Neisseria gonorrhoeae [9] = test: Antimicrobial activity against wild type Neisseria gonorrhoeae ATCC 49226 incubated for 20 to 24 hrs by CLSI protocol based broth microdilution method; assay type: functional; conditions: time 20-24 hrs
Topoisomerase IV = Topoisomerase IV (Staphylococcus aureus, UniProt P0C1S7+P0C1U9); test: Inhibition of Staphylococcus aureus DNA topoisomerase 4 decatenation activity using kDNA as substrate incubated for 10 to 20 min by ethidium bromide/bromophenol blue staining based agarose gel electrophoresis analysis; assay type: protein-complex assay
Staphylococcus aureus [10] = test: Antibacterial activity against Staphylococcus aureus 3527 by CLSI method; assay type: functional
[11] = Cytotoxicity activity against human K/VP.5 cells assessed as inhibition of cellular growth; assay type: toxicity, cell-based; in short: as §1
Neisseria gonorrhoeae [12] = test: Antimicrobial activity against Neisseria gonorrhoeae G strain harbouring type 2 topoisomerase GyrA S91F and ParE G410V mutant incubated for 20 to 24 hrs by CLSI protocol based broth microdilution method; assay type: functional; conditions: time 20-24 hrs
Staphylococcus aureus [13] = test: Antibacterial activity against cystic fibrosis isolate Staphylococcus aureus by CLSI method; assay type: functional
Neisseria gonorrhoeae [14] = test: Antimicrobial activity against wild type Neisseria gonorrhoeae F strain incubated for 20 to 24 hrs by CLSI protocol based broth microdilution method; assay type: functional; conditions: time 20-24 hrs
Staphylococcus aureus [15] = test: Selectivity ratio of IC50 for inhibition of Staphylococcus aureus DNA topoisomerase 4 decatenation activity to IC50 for inhibition of Staphylococcus aureus DNA gyrase supercoiling activity
Neisseria gonorrhoeae [16] = test: Antimicrobial activity against wild type Neisseria gonorrhoeae P strain incubated for 20 to 24 hrs by CLSI protocol based broth microdilution method; assay type: functional; conditions: time 20-24 hrs
Neisseria gonorrhoeae [17] = test: Antimicrobial activity against wild type Neisseria gonorrhoeae Y strain harbouring type 2 topoisomerase GyrA S91F, D95G and ParC S87R mutant incubated for 20 to 24 hrs by CLSI protocol based broth microdilution method; assay type: functional; conditions: time 20-24 hrs
[18] = molecular target: Voltage-gated inwardly rectifying potassium channel KCNH2 (Homo sapiens, UniProt Q12809); test: Inhibition of hERG cardiac ion channel; assay type: toxicity
In short: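 hERG channel inhibition was run by a contract lab. […] Determinations were made in duplicate or triplicate (n = 2 or 3).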

Neisseria gonorrhoeae [19] = test: Antimicrobial activity against Neisseria gonorrhoeae L strain harbouring type 2 topoisomerase GyrA S91F,D95N and ParC D86N,S88P mutant incubated for 20 hrs by agar dilution method; assay type: functional
Neisseria gonorrhoeae [20] = test: Antimicrobial activity against Neisseria gonorrhoeae M strain harbouring type 2 topoisomerase GyrA S91F,D95G mutant incubated for 20 hrs by agar dilution method; assay type: functional
[21] = Inhibition of Neisseria gonorrhoeae DNA gyrase supercoiling activity incubated for 25 min by ethidium bromide/bromophenol blue staining based agarose gel electrophoresis analysis
In short: (§2)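 The N. gonorrhoeae enzymes were assayed separately: supercoiling by DNA gyrase, and decatenation of kDNA by topoisomerase IV. Concentration–response data were collected over at least three independent experiments and summarized with standard deviation, and IC50 values were derived.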

[22] = Inhibition of Neisseria gonorrhoeae DNA topoisomerase 4 decatenation activity using kDNA as substrate incubated for 10 to 20 min by ethidium bromide/bromophenol blue staining based agarose gel electrophoresis analysis; in short: as §2

SMILES: O=c1ccc2ccc(F)c3c2n1CC3C[C@H]1OC[C@H](NCc2cc3c(nn2)OCCS3)CO1 (some centres not stated)
- IC50 [1]: 38.7 µM
- half-life [2]: 21.9 min
- IC50 (DNA gyrase): 1.7 µM
- MIC (Staphylococcus aureus [3]): 1 mg/L (≈ 2.13 µM)
- MIC (Staphylococcus aureus [4]): 8 mg/L (≈ 17 µM)
- MIC (Staphylococcus aureus [5]): 0.5 mg/L (≈ 1.06 µM)
- MIC (Neisseria gonorrhoeae [6]): 16 mg/L (≈ 34 µM)
- MIC (Neisseria gonorrhoeae [7]): 4 mg/L (≈ 8.5 µM)
- MIC (Neisseria gonorrhoeae [8]): 32 mg/L (≈ 68 µM)
- MIC (Neisseria gonorrhoeae [9]): 16 mg/L (≈ 34 µM)
- IC50 (Topoisomerase IV): 7.4 µM
- MIC (Staphylococcus aureus [10]): 1 mg/L (≈ 2.13 µM)
- IC50 [11]: 103 µM
- MIC (Neisseria gonorrhoeae [12]): 32 mg/L (≈ 68 µM)
- MIC (Staphylococcus aureus [13]): 0.5 mg/L (≈ 1.06 µM)
- MIC (Neisseria gonorrhoeae [14]): 2 mg/L (≈ 4.25 µM)
- Ratio IC50 (Staphylococcus aureus [15]): 4.4
- MIC (Neisseria gonorrhoeae [16]): 16 mg/L (≈ 34 µM)
- MIC (Neisseria gonorrhoeae [17]): 2 mg/L (≈ 4.25 µM)
- IC50 [18]: 200 µM

SMILES: O=C(O)c1cn(C2CC2)c2cc(N3CCNCC3)c(F)cc2c1=O [CIPROFLOXACIN]
- MIC (Neisseria gonorrhoeae [19]): > 8 mg/L
- MIC (Neisseria gonorrhoeae [20]): 2 mg/L (≈ 6.04 µM)

SMILES: O=C1COc2ccc(CN[C@H]3CO[C@H](CC4Cn5c(=O)ccc6ncc(F)c4c65)OC3)nc2N1 (some centres not stated)
- IC50 [1]: > 200 µM
- half-life [2]: 66.3 min
- IC50 (DNA gyrase): 4.2 µM
- MIC (Staphylococcus aureus [3]): 1 mg/L (≈ 2.14 µM)
- MIC (Staphylococcus aureus [4]): 8 mg/L (≈ 17.1 µM)
- MIC (Staphylococcus aureus [5]): 2 mg/L (≈ 4.28 µM)
- MIC (Neisseria gonorrhoeae [6]): 1 mg/L (≈ 2.14 µM)
- MIC (Neisseria gonorrhoeae [7]): 0.5 mg/L (≈ 1.07 µM)
- MIC (Neisseria gonorrhoeae [8]): 1 mg/L (≈ 2.14 µM)
- MIC (Neisseria gonorrhoeae [9]): 1 mg/L (≈ 2.14 µM)
- IC50 (Topoisomerase IV): 1.4 µM
- MIC (Staphylococcus aureus [10]): 2 mg/L (≈ 4.28 µM)
- IC50 [11]: > 200 µM
- MIC (Neisseria gonorrhoeae [12]): 2 mg/L (≈ 4.28 µM)
- MIC (Staphylococcus aureus [13]): 2 mg/L (≈ 4.28 µM)
- MIC (Neisseria gonorrhoeae [14]): 0.12 mg/L (≈ 0.257 µM)
- Ratio IC50 (Staphylococcus aureus [15]): 0.33
- MIC (Neisseria gonorrhoeae [16]): 2 mg/L (≈ 4.28 µM)
- MIC (Neisseria gonorrhoeae [17]): 1 mg/L (≈ 2.14 µM)
- IC50 [18]: 97 µM

SMILES: COc1ccc2ncc(F)c(C[C@H](O)[C@H]3OC[C@H](NC(=O)c4ccc5c(c4)OCCO5)CO3)c2n1
- IC50 [1]: 1.6 µM
- half-life [2]: 14.2 min
- IC50 (DNA gyrase): 0.23 µM
- MIC (Staphylococcus aureus [3]): 0.25 mg/L (≈ 0.515 µM)
- MIC (Staphylococcus aureus [4]): 2 mg/L (≈ 4.12 µM)
- MIC (Staphylococcus aureus [5]): 0.25 mg/L (≈ 0.515 µM)
- MIC (Neisseria gonorrhoeae [6]): > 16 mg/L
- MIC (Neisseria gonorrhoeae [7]): 0.25 mg/L (≈ 0.515 µM)
- MIC (Neisseria gonorrhoeae [8]): > 16 mg/L
- MIC (Neisseria gonorrhoeae [9]): 4 mg/L (≈ 8.24 µM)
- IC50 (Topoisomerase IV): 1.7 µM
- MIC (Staphylococcus aureus [10]): 0.25 mg/L (≈ 0.515 µM)
- IC50 [11]: 6 µM
- MIC (Neisseria gonorrhoeae [12]): > 16 mg/L
- MIC (Staphylococcus aureus [13]): 0.25 mg/L (≈ 0.515 µM)
- MIC (Neisseria gonorrhoeae [14]): 0.25 mg/L (≈ 0.515 µM)
- Ratio IC50 (Staphylococcus aureus [15]): 7.6
- MIC (Neisseria gonorrhoeae [16]): > 16 mg/L
- MIC (Neisseria gonorrhoeae [17]): 0.5 mg/L (≈ 1.03 µM)
- IC50 [18]: > 100 µM

SMILES: O=c1ccc2ncc(F)c3c2n1CC3C[C@H]1OC[C@H](NCc2cc3c(cn2)OCCC3)CO1 (some centres not stated)
- IC50 [1]: 268 µM
- half-life [2]: 18.3 min
- IC50 (DNA gyrase): 2.1 µM
- MIC (Staphylococcus aureus [3]): 1 mg/L (≈ 2.21 µM)
- MIC (Staphylococcus aureus [4]): 8 mg/L (≈ 17.7 µM)
- MIC (Staphylococcus aureus [5]): 0.25 mg/L (≈ 0.553 µM)
- MIC (Neisseria gonorrhoeae [6]): 2 mg/L (≈ 4.42 µM)
- MIC (Neisseria gonorrhoeae [7]): ≤ 0.03 mg/L
- MIC (Neisseria gonorrhoeae [8]): 1 mg/L (≈ 2.21 µM)
- MIC (Neisseria gonorrhoeae [9]): 2 mg/L (≈ 4.42 µM)
- IC50 (Topoisomerase IV): 1.6 µM
- MIC (Staphylococcus aureus [10]): 1 mg/L (≈ 2.21 µM)
- IC50 [11]: 187 µM
- MIC (Neisseria gonorrhoeae [12]): 8 mg/L (≈ 17.7 µM)
- MIC (Staphylococcus aureus [13]): 0.5 mg/L (≈ 1.11 µM)
- MIC (Neisseria gonorrhoeae [14]): 0.12 mg/L (≈ 0.265 µM)
- Ratio IC50 (Staphylococcus aureus [15]): 0.76
- MIC (Neisseria gonorrhoeae [16]): 2 mg/L (≈ 4.42 µM)
- MIC (Neisseria gonorrhoeae [17]): 0.25 mg/L (≈ 0.553 µM)
- IC50 [18]: 125 µM

SMILES: COc1ccc2ncc(F)c(C[C@H](O)[C@H]3OC[C@H](NCc4cc5c(nn4)OCCS5)CO3)c2n1
- MIC (Neisseria gonorrhoeae [6]): 16 mg/L (≈ 32.7 µM)
- MIC (Neisseria gonorrhoeae [7]): ≤ 0.03 mg/L
- IC50 [21]: 33 µM
- MIC (Neisseria gonorrhoeae [8]): 16 mg/L (≈ 32.7 µM)
- IC50 [22]: 83 µM
- MIC (Neisseria gonorrhoeae [9]): 8 mg/L (≈ 16.3 µM)
- MIC (Neisseria gonorrhoeae [12]): 32 mg/L (≈ 65.4 µM)
- MIC (Neisseria gonorrhoeae [14]): 1 mg/L (≈ 2.04 µM)
- MIC (Neisseria gonorrhoeae [16]): 16 mg/L (≈ 32.7 µM)
- MIC (Neisseria gonorrhoeae [17]): 0.5 mg/L (≈ 1.02 µM)
